Experimental data from article PMC11566320 (Current Research in Pharmacology and Drug Discovery, 2024).
Like-named read-outs stand apart in the source and are kept apart here.

How the values were obtained:
[1] = system: mice; conditions: cited from earlier work
[2] = system: HaCaT-II-4 cells; experiment: Cytotoxicity, WST-1 cell viability assay; format: cell-based, human; conditions: read-out: IC50 against HaCaT-II-4 cells, 72 h post-treatment
Outline: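 HaCaT-II-4 cells (passage 15) in DMEM with 10% FBS and 1% penicillin-streptomycin were seeded at 10,000 cells/100 μL per well. They were exposed for 72 h to 3-fold serial dilutions, 0.023–150 μM. Medium was replaced with fresh DMEM plus WST-1 for 4 h at 37 °C, and absorbance was read at 450 nm for viability. Three independent trials, each in triplicate; mean ± SEM.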

[3] = system: HaCaT-II-4 cells; experiment: Quantification of cellular uptake by ICP-MS; format: cell-based, human; conditions: 3 μM, maximum at 24 h
[4] = system: HaCaT-II-4 cells; experiment: Cellular fractionation / intracellular distribution by ICP-MS; format: cell-based, human; conditions: 3 μM, 24 h
Outline: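 HaCaT-II-4 cells adhered overnight at 37 °C, 5% CO2, then treated with 3 μM for 24 h. Washed thrice in cold PBS, trypsinised, pelleted (350 g, 5 min, 4 °C) and washed in PBS. Kit buffers gave the cytoplasmic fraction (on ice 5 min, 500 g), the membrane/organelle fraction (on ice 5 min, 8000 g) and a nuclear/cytoskeletal pellet. Results are % platinum per fraction; three independent experiments in triplicate, mean ± SEM.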

[5] = system: HaCaT-II-4 cells; experiment: Cell death analysis by flow cytometry; format: cell-based, human; conditions: 3 μM
Outline: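 HaCaT-II-4 cells plated at 10^5 cells/ml in 6-well plates, adhered overnight, then exposed to 3 μM test compound for 48 or 72 h at 37 °C, 5% CO2, with a positive control. Harvested cells resuspended in Guava Nexin reagent (Annexin V-PE/7-AAD), 10 min in the dark. Flow cytometry on FL1-H vs FL2-H gave % early apoptosis, late apoptosis and necrosis. Three independent experiments in triplicate; mean ± SEM.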

[6] = system: DMBA/TPA-induced skin tumors in BALB/c mice; experiment: DMBA/TPA induced skin carcinogenesis mouse model; format: in vivo; conditions: IP weekly; P-PENT 5 and 15 mg/kg, P-HEX 5, 15, 25 mg/kg, cisplatin 2.5 mg/kg
[7] = system: BALB/c mice; experiment: Preliminary cisplatin treatment in BALB/c mice; format: in vivo; conditions: 5 mg/kg dose, after few weeks of treatment, preliminary data
[8] = system: cancerous cells compared to the non-cancerous MCs; conditions: ref Khoury et al. (2022); cited from earlier work
[9] = of body weight in mice, ref O'Dwyer et al., 1985, Korst et al., 1997

O=C1[O][Pt]2([NH][C@@H]3CCCC[C@H]3[NH]2)[O]C1=O [Oxaliplatin]
MTD as platinum [1, 9]: 9.82 mg Pt/Kg

N.N.[Cl][Pt][Cl] [Cisplatin]
IC50 [2]: 6.7 ± 0.76 µM | maximum cellular uptake [3]: 380 nmol/10^6 cells | accumulation in cytoplasmic fraction (CF) [4]: 38% | accumulation in membrane and organelle (MO) fraction [4]: 47% | accumulation in nuclear and cytoskeletal (NC) fraction [4]: 15% | necrosis ([5]; 48 or 72 h): No evidence of significant necrosis | early and late apoptosis compared to the negative control ([5]; 48 h and 72 h): significant (p < 0.0001) increase in both early and late apoptosis | week from which tumor volume was significantly decreased compared to control [6]: 4 week | mortality [7]: causes significant mortality | MTD as platinum ([1]; BALB/c mice, ref Aston et al. (2017)): 3.9 mg Pt/Kg

COc1ccnc2c1ccc1c(OC)ccnc12.NC1CCCCC1N.O=[N+]([O-])[O-].O=[N+]([O-])[O-].[OH-].[OH-].[Pt+4] [47OMESS(IV)]
greater selectivity toward the cancerous cells compared to the non-cancerous MCs [8]: 17–22 fold

N.N.O=C([O-])C1(C(=O)[O-])CCC1.[Pt+2] [Carboplatin]
MTD as platinum [1, 9]: 31.53 mg Pt/Kg
